In the library only some 2.3% were active in any assay of this set; here they are far more common.
SKN-1 inh – inhibitors of C. elegans SKN-1. 360,000 tested, 0.49% active. AID 624304. inhibition, % at 21.8 µM. C. elegans VP596 Pgst-4::GFP/RFP ratio, acrylamide-induced, 24 h;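 active = interference check ratio from 0.5 to 1.5 plus GFP to RFP signal ratio inhibition reaching or exceeding a fixed threshold, cut at about 30% in these data, passing the limit was not always enough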
CSN inh – blocks human CSN-mediated cullin deneddylation | inhibition, % at 12.5 µM | AID 651999 | Purified CSN, SCF-Nedd8-OG deneddylation, fluorescence polarization | 360,000 tested, 0.38% active;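 active = pattern-corrected inhibition above about 35%, with an unprinted fluorescence ratio check between 0.5 and 1.5, limit read from the data, passing the limit was not always enough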;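 also: 0% = enzyme with substrate and 100% = substrate without enzyme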
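test system = HEK293T-derived human Csn5 enzyme | amount = 0.24 nM Csn5 enzyme, final concentration | medium = Tris/NaCl/DTT buffer, pH 7.5 | schedule = 90 min reaction at room temperature | signal = FP | evaluation = inhibition of Csn5 cleavage, % | compound dosing = single dose of 12.5 µM compound with 0.25% DMSO | probe or stimulus = 10 nM SCFSkp2-Nedd8OG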
DNMT1 block – blocks human DNA methyltransferase DNMT1; P26358; DNMT1 molecular beacon, Hinp1I cleavage, fluorescence; inhibition (reported as % activation of signal), % at 10 µM; 360,000 tested, 0.83% active; in the data active = inhibition above about 50%
SUMO1-SIM PPI – modulators of human SUMO1-mediated protein-protein interactions | P63165 | SUMO1 binding to a labelled peptide, TR-FRET, 1 h | inhibition, % at 20 µM | 360,000 tested, 0.33% active; in the data active = inhibition above about 37%
Target sequence (P63165 whole entry, looked up): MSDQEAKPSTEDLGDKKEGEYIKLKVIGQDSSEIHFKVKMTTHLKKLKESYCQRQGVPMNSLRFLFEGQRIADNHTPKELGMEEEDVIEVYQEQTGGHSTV
Rpn11 inh – inhibitors of human proteasome Rpn11; human 26S proteasome, Ub4-pepOG fluorescence polarization; 20S core pre-blocked with epoxomicin; inhibition, % at 20 µM; 360,000 tested, 0.59% active;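 active = inhibition at 20 µM, scaled to each plate's controls, above about 33%, limit read from the data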
Target sequence (O00487 whole entry, looked up): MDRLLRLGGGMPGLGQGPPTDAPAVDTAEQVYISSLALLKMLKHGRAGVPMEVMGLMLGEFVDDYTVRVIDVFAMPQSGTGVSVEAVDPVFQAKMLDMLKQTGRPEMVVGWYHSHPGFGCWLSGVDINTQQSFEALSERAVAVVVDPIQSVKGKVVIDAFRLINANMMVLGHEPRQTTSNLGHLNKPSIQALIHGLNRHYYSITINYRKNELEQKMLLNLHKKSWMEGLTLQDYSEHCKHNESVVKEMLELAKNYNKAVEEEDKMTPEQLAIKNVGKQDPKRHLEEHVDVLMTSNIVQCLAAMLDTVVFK
MT1-MMP act inh – inhibitors of human MT1-MMP activation. P50281. HT1080 RFP-PRO-GFP cells, GFP/RFP ratio fluorescence, overnight; percent of plate control window, DMSO zero. GFP/RFP ratio change, % at 20 µM. 360,000 tested, 0.061% active;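 active = GFP/RFP ratio change of at least 30% with cell ATP level not reduced by more than half and red fluorescence within 50% of control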
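Material – HT1080 RFP-PRO-GFP cells · Control set – DMSO wells and RFP-L50D-GFP cells · Incubation – overnight cell settling, then overnight compound exposure, 37 °C, 5% CO2 · Compound dosing – single-point 20 µM compound, 1% DMSO · Read-out – GFP/RFP fluorescence ratio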
An asterisk follows results filed as active.

Results for CC1(c2nnnn2-c2ccc3c(c2)OCCO3)CCC(=O)N1CCc1ccccc1F (stereo unspecified) ?
SKN-1 inh: -7; CSN inh: -2; SUMO1-SIM PPI: -2; MT1-MMP act inh: 0

How did CCOC(=O)C1=C(CSc2nc(-c3ccccc3)ccc2C#N)OC(N)=C(C#N)C1c1ccccc1 (stereo unspecified) do in these assays?
SKN-1 inh: 37*; CSN inh: 39*; DNMT1 block: -14; SUMO1-SIM PPI: 10; MT1-MMP act inh: -68

How did CCOC(=O)C1C(c2cc(OC)c(OC)c(OC)c2)NC(=S)NC1(O)C(F)(F)F (stereo unspecified) do in these assays?
SKN-1 inh: 11; CSN inh: 37*; DNMT1 block: -4; SUMO1-SIM PPI: 2; Rpn11 inh: -1; MT1-MMP act inh: -3

Results for c1ccc(-c2csc(Nc3ccccn3)n2)cc1 ?
SKN-1 inh: 67*; CSN inh: -1; DNMT1 block: 0; SUMO1-SIM PPI: -1; Rpn11 inh: -4; MT1-MMP act inh: 1

How did Cc1ccccc1CSCC(=O)NCCSc1ccccn1 do in these assays?
SKN-1 inh: 2; CSN inh: 7; DNMT1 block: -1; SUMO1-SIM PPI: 49*; Rpn11 inh: -4; MT1-MMP act inh: 2

How did Cc1ccccc1C(=O)Nc1ccnn1C1CCN(Cc2ccc(CO)o2)CC1 do in these assays?
SKN-1 inh: 5; CSN inh: 4; DNMT1 block: 1; SUMO1-SIM PPI: 6; Rpn11 inh: 0; MT1-MMP act inh: 3

Results for c1ccc(-c2csc(N3CCN(c4ccccn4)CC3)n2)cc1 ?
SKN-1 inh: 47*; CSN inh: 1; DNMT1 block: -10; SUMO1-SIM PPI: -5; Rpn11 inh: -2; MT1-MMP act inh: 9

How did CCOC(=O)C1(C)CCCN(C(=O)c2cccc(C#N)c2)C1 (stereo unspecified) do in these assays?
SKN-1 inh: 3; CSN inh: 1; DNMT1 block: 2; SUMO1-SIM PPI: -2; Rpn11 inh: -3; MT1-MMP act inh: 2

How did CCN(CC)c1ccc(NC2CC(=O)N(CCc3ccc(OC)cc3)C2=O)cc1 (stereo unspecified) do in these assays?
SKN-1 inh: -12; CSN inh: 51*; DNMT1 block: 7; SUMO1-SIM PPI: -6; MT1-MMP act inh: -58

What do the screens show for `CN(C)CCNc1ncnc2c1ncn2[C@H]1CN(Cc2ccncc2)C[C@@H](CO)O1`?
SKN-1 inh: 17; CSN inh: 5; DNMT1 block: 3; SUMO1-SIM PPI: -3; Rpn11 inh: 2; MT1-MMP act inh: 0

What do the screens show for `Cc1ccc(Sc2ccc(N)cn2)cc1`?
SKN-1 inh: 6; CSN inh: 45*; DNMT1 block: 2; SUMO1-SIM PPI: 4; Rpn11 inh: 5; MT1-MMP act inh: 3

What do the screens show for `Cc1ccc(C2/C(=C(/O)c3ccccc3)C(=O)C(=O)N2CCN2CCOCC2)o1` (stereo unspecified)?
SKN-1 inh: 0; CSN inh: 0; DNMT1 block: -2; SUMO1-SIM PPI: -2; Rpn11 inh: -6; MT1-MMP act inh: 2

What do the screens show for `O=S(=O)(c1ccc(F)cc1)n1ccc(-c2cccc(OCc3c(F)cccc3Cl)c2)n1`?
SKN-1 inh: 42*; CSN inh: 0; DNMT1 block: 3; SUMO1-SIM PPI: 6; Rpn11 inh: 1; MT1-MMP act inh: -6

What do the screens show for `OCCN(CCO)c1cc2c3ccccc3ccc2c2ccccc12`?
SKN-1 inh: -10; CSN inh: 45*; DNMT1 block: -16; SUMO1-SIM PPI: -14; Rpn11 inh: 5; MT1-MMP act inh: 3

Results for CCC(=O)NCCn1c(C)cc2ccccc21 ?
SKN-1 inh: 39*; CSN inh: -1; DNMT1 block: -1; SUMO1-SIM PPI: -21; Rpn11 inh: 0; MT1-MMP act inh: 5

Results for CC1=C(C(=O)OCC2CCCO2)C(c2cccc(C(F)(F)F)c2)C2=C(CC(c3ccco3)CC2=O)N1 (stereo unspecified) ?
SKN-1 inh: -6; CSN inh: 7; DNMT1 block: -21; SUMO1-SIM PPI: 5; Rpn11 inh: 9; MT1-MMP act inh: -13

Results for Cc1ccc(-c2nc(-c3ccncc3)no2)cc1 ?
SKN-1 inh: 42*; CSN inh: -4; DNMT1 block: 1; SUMO1-SIM PPI: -3; Rpn11 inh: 0; MT1-MMP act inh: 2

What do the screens show for `COc1ccc(CN2C(=O)CCC2(C)c2nnnn2-c2ccc3c(c2)OCCO3)cc1OC` (stereo unspecified)?
SKN-1 inh: 1; CSN inh: -2; SUMO1-SIM PPI: 1; MT1-MMP act inh: 5

What do the screens show for `O=c1c(-c2ccccc2)nc2ccccc2n1C(c1ccccc1)c1nc2ccccc2[nH]1` (stereo unspecified)?
SKN-1 inh: 7; CSN inh: -1; SUMO1-SIM PPI: 11; MT1-MMP act inh: -6

How did COc1ccccc1Cc1c(C2CCCCC2)nc2ccc(C)cn12 do in these assays?
SKN-1 inh: 8; CSN inh: 10; DNMT1 block: -3; SUMO1-SIM PPI: 8; Rpn11 inh: 13; MT1-MMP act inh: 1

What do the screens show for `COCCNC(=O)C1(C)CCCN(C(=O)c2ccc(N(C)C)cc2)C1` (stereo unspecified)?
SKN-1 inh: 17; CSN inh: 0; DNMT1 block: -2; SUMO1-SIM PPI: 3; Rpn11 inh: -2; MT1-MMP act inh: 4

Results for Cc1ccc(CN2CCC(n3nccc3NC(=O)c3ccccc3C)CC2)o1 ?
SKN-1 inh: 36*; CSN inh: -6; DNMT1 block: 0; SUMO1-SIM PPI: -1; Rpn11 inh: 3; MT1-MMP act inh: 3

How did c1ccc(-c2ccc(-n3ccnc3)cc2)cc1 do in these assays?
SKN-1 inh: 82*; CSN inh: 2; DNMT1 block: -1; SUMO1-SIM PPI: 4; Rpn11 inh: 0; MT1-MMP act inh: -2

What do the screens show for `COc1ccc(Cc2c(N)nc(N)nc2N)cc1`?
SKN-1 inh: -1; CSN inh: 1; DNMT1 block: -1; SUMO1-SIM PPI: -2; Rpn11 inh: -2; MT1-MMP act inh: 3

Results for NC(CSC(c1ccccc1)(c1ccccc1)c1cccc2ccccc12)C(=O)O (stereo unspecified) ?
SKN-1 inh: 0; CSN inh: 6; DNMT1 block: 69*; SUMO1-SIM PPI: 0; Rpn11 inh: 10; MT1-MMP act inh: 3

How did COc1cc(C(=O)C(=O)c2ccc(OC)c(OC)c2)ccc1O do in these assays?
SKN-1 inh: -1; CSN inh: -1; DNMT1 block: 8; SUMO1-SIM PPI: 38*; Rpn11 inh: 1; MT1-MMP act inh: 0

What do the screens show for `CC(=Nc1ccc(C)cc1)c1sc2ccccc2c1O`?
SKN-1 inh: 21; CSN inh: 6; DNMT1 block: -2; SUMO1-SIM PPI: -18; Rpn11 inh: 28; MT1-MMP act inh: -265

Assay outcomes as filed in PubChem BioAssay.
